The source made the active and inactive calls. The calls are words filed in the database; no cut-off is given here.
How the values were obtained:
[1] = target: Casein kinase II (Homo sapiens) (UniProt P67870+P68400+P19784); experiment: (§1) Inhibition of human CK2 assessed as residual activity by KinaseProfiler assay; format: protein-complex assay
Casein kinase II [2] = target: T1, Casein kinase II (Homo sapiens, UniProt P19784+P67870+P68400); experiment: Competitive inhibition of human CK2 assessed as competitive with respect to ATP; format: protein-complex assay
AGS [3] = experiment: Cytotoxicity against human AGS cells assessed as cell viability at 10 uM after 24 hrs by MTT assay; format: functional, cell-based
Procedure, shortened: (§2)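 AGS and HepG2 kept in Modified Eagle's Medium with serum and antibiotics at 37 °C, 5% CO2. Seeded at 1 × 10⁴ cells/well and grown 24 h, then exposed for 24 h. MTT at 4 mg/mL final for 2 h, formazan dissolved in DMSO, A570. Quadruplicate.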

MKN-28 [4] = experiment: Cytotoxicity against human MKN28 cells assessed as cell viability at 10 uM after 24 hrs by MTT assay; format: functional, cell-based
Procedure, shortened: (§3)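 Lines from Korea Cell Line Bank, kept in RPMI1640 with serum and penicillin/streptomycin at 37 °C, 5% CO2. Seeded at 1 × 10⁴ cells/well and grown 24 h, then exposed to the inhibitor for 24 h. MTT added at 4 mg/mL final for 2 h, formazan taken up in DMSO, absorbance read at 570 nm. Run in quadruplicate.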

MKN-45 = experiment: Cytotoxicity against human MKN45 cells assessed as cell viability at 10 uM after 24 hrs by MTT assay; format: functional, cell-based; procedure, shortened: as §3
MKN-74 = experiment: Cytotoxicity against human MKN74 cells assessed as cell viability at 10 uM after 24 hrs by MTT assay; format: functional, cell-based; procedure, shortened: as §3
NCI-N87 = experiment: Cytotoxicity against human NCI-N87 cells assessed as cell viability at 10 uM after 24 hrs by MTT assay; format: functional, cell-based; procedure, shortened: as §3
SNU484 = experiment: Cytotoxicity against human SNU484 cells assessed as cell viability at 10 uM after 24 hrs by MTT assay; format: functional, cell-based; procedure, shortened: as §3
SNU668 = experiment: Cytotoxicity against human SNU668 cells assessed as cell viability at 10 uM after 24 hrs by MTT assay; format: functional, cell-based; procedure, shortened: as §3
HepG2 [5] = experiment: Cytotoxicity against human HepG2 cells assessed as cell viability at 10 uM after 24 hrs by MTT assay; format: functional, cell-based; procedure, shortened: as §2
Hep 3B2 = experiment: Cytotoxicity against human Hep3B cells assessed as cell viability at 10 uM after 24 hrs by MTT assay; format: functional, cell-based
Procedure, shortened: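 Hep3B kept in Dulbecco's Modified Eagle's Medium with serum and antibiotics at 37 °C, 5% CO2. Seeded at 1 × 10⁴ cells/well and grown 24 h, then exposed for 24 h. MTT at 4 mg/mL final for 2 h, DMSO solubilisation, A570. Quadruplicate.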

SNU761 = experiment: Cytotoxicity against human SNU761 cells assessed as cell viability at 10 uM after 24 hrs by MTT assay; format: functional, cell-based; procedure, shortened: as §3
SNU878 = experiment: Cytotoxicity against human SNU878 cells assessed as cell viability at 10 uM after 24 hrs by MTT assay; format: functional, cell-based; procedure, shortened: as §3
TE-2 [6] = experiment: Cytotoxicity against GFP-tagged human TE2 cells assessed as cell viability at 10 uM after 24 hrs by MTT assay; format: functional, cell-based
Procedure, shortened: (§4)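 Esophageal TE2 cells stably carrying GFP or CK2α were plated at 1 × 10⁴ cells/well and grown 24 h. They were then exposed for 24 h, given MTT at 4 mg/mL final for 2 h, formazan dissolved in DMSO, absorbance at 570 nm.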

TE-2 [7] = experiment: Cytotoxicity against human TE2 cells expressing CK2 assessed as cell viability at 10 uM after 24 hrs by MTT assay; format: functional, cell-based; procedure, shortened: as §4
AGS [8] = experiment: Induction of apoptosis in TRAIL-resistant human AGS cells assessed as cell death at 10 uM after 24 hrs and subsequently treated with TRAIL 200 ng/ml for 2 hr by Annexin-V-FLUOS staining; format: functional, cell-based
Procedure, shortened: (§5)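 Cells were left untreated or pretreated with the inhibitor at 10 µM for 24 h, then exposed to TRAIL (200 ng/mL) for 2 h. They were then washed with PBS and stained with Annexin-V-FLUOS/propidium iodide for 15 min. Apoptotic cells were counted by fluorescence microscopy. Viability was assessed in parallel by MTT. Data are given as mean ± SD.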

MKN-1 = experiment: Induction of apoptosis in TRAIL-resistant human MKN1 cells assessed as cell death at 10 uM after 24 hrs and subsequently treated with TRAIL 200 ng/ml for 2 hr by Annexin-V-FLUOS staining; format: functional, cell-based; procedure, shortened: as §5
MKN-28 [9] = experiment: Induction of apoptosis in TRAIL-resistant human MKN28 cells assessed as cell death at 10 uM after 24 hrs and subsequently treated with TRAIL 200 ng/ml for 2 hr by Annexin-V-FLUOS staining; format: functional, cell-based; procedure, shortened: as §5
HepG2 [10] = experiment: Induction of apoptosis in TRAIL-resistant human HepG2 cells assessed as cell death at 10 uM after 24 hrs and subsequently treated with TRAIL 200 ng/ml for 2 hr by Annexin-V-FLUOS staining; format: functional, cell-based; procedure, shortened: as §5
SK-HEP1 = experiment: Induction of apoptosis in TRAIL-resistant human SKHEP1 cells assessed as cell death at 10 uM after 24 hrs and subsequently treated with TRAIL 200 ng/ml for 2 hr by Annexin-V-FLUOS staining; format: functional, cell-based; procedure, shortened: as §5
SNU739 [11] = experiment: Induction of apoptosis in TRAIL-resistant human SNU739 cells assessed as cell death at 10 uM after 24 hrs and subsequently treated with TRAIL 200 ng/ml for 2 hr by Annexin-V-FLUOS staining; format: functional, cell-based; procedure, shortened: as §5
SNU739 [12] = experiment: Cytotoxicity against human SNU739 cells assessed as cell viability at 10 uM after 24 hrs by MTT assay
[13] = target: Casein kinase II subunit alpha (Homo sapiens) (UniProt P68400); experiment: Inhibition of recombinant human CK2alpha assessed as inhibition of phosphorylation of GST-CS by Coomassie brilliant blue staining based autoradiography
[14] = target: Casein kinase II subunit alpha (Homo sapiens) (UniProt P68400); experiment: Inhibition of recombinant human CK2alpha assessed as inhibition of phosphorylation of GST-CS at 10 uM by Coomassie brilliant blue staining based autoradiography
Casein kinase II [15] = target: T1, Casein kinase II; experiment: as §1; format: protein-complex assay

Row | Compound | Activity (AGS [3]) | Activity (MKN-28 [4]) | Activity (MKN-45) | Activity (MKN-74) | Activity (NCI-N87) | Activity (SNU484) | Activity (SNU668) | Activity (HepG2 [5]) | Activity (Hep 3B2) | Activity (SNU761) | Activity (SNU878) | Activity (TE-2 [6]) | Activity (TE-2 [7]) | Activity (SNU739 [12]) | inhibition [14] | also measured
1 | CCOC(=O)C1=C(C)N=c2s/c(=C\c3ccc(O)c(O)c3)c(=O)n2C1c1ccc(Cl)cc1 (stereo not given) | Active | Active | Active | Active | Active | Active | Active | Active | Active | Active | Active | Active | Active | Active | Active | Activity [1]: Active; Ki (Casein kinase II [2]): 0.78 µM; Activity (AGS [8]): Active; Activity (MKN-1): Active; Activity (MKN-28 [9]): Active; Activity (HepG2 [10]): Active; Activity (SK-HEP1): Active; Activity (SNU739 [11]): Active; inhibition [13]: Active
2 | CCOC(=O)C1=C(C)N=c2s/c(=C\c3cc(O)c(O)c(O)c3)c(=O)n2C1c1ccc(Cl)cc1 (stereo not given) | – | – | – | – | – | – | – | – | – | – | – | – | – | – | Active | IC50 (Casein kinase II [15]): 8.79 µM
3 | Brc1c(Br)c(Br)c2[nH]nnc2c1Br | Active | Active | Active | Active | Active | Active | Active | Active | Active | Active | Active | Active | Active | Active | – | –

Reference: ChEMBL document CHEMBL3351625, “Ethyl 2-(benzylidene)-7-methyl-3-oxo-2,3-dihydro-5H-thiazolo[3,2-a]pyrimidine-6-carboxylate analogues as a new scaffold for protein kinase casein kinase 2 inhibitor” (Bioorg Med Chem, 2014)
